Results taken from article PMC9365243 (Chemical Science, 2022).

Test system: human monocyte-derived macrophages
Experiment: Fluorophore uptake, fluorescence microscopy of macrophages
Type: cell-based
Settings: 30 μM, 3 h, 37 °C, fluorescence microscopy (λex 492 nm, λem 518 nm)
Summary of the method: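 Human monocyte-derived macrophages were incubated for 3 h with 30 μM free fluorophore or fluorophore-labelled oligopeptide, with DMSO alone as negative control. Cells were then imaged by fluorescence microscopy in the green channel (λex = 492 nm, λem = 518 nm) and in light field to find where the fluorophore sat.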

uptake into cells (fluorophore localization): not able to penetrate the cell membrane
Structure (SMILES): O=C(O)c1ccc2c(c1)C(=O)OC21c2ccc(O)cc2Oc2cc(O)ccc21 [5-FAM, 5-carboxy-fluorescein]
